This passage reports MIC, IC50 and Activity results from ChEMBL document CHEMBL3351277, “Discovery and structure-activity relationship studies of irreversible benzisothiazolinone-based inhibitors against Staphylococcus aureus sortase A transpeptidase” (Bioorg Med Chem, 2014).

By MIC is commonly meant the lowest concentration that inhibits growth of the organism. In general, IC50 refers to the concentration needed to halve the response being measured.

In assay [1] the test system is Staphylococcus epidermidis. Briefly: Antibacterial activity against Staphylococcus epidermidis ATCC 12228 after 24 hrs by broth dilution method. The format is functional. Conditions: ATCC 12228, 24 h. In outline:
(§1)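 Broth microdilution, 0.1–500 µg/mL in Mueller Hinton broth for S. aureus and S. epidermidis and Luria Bertani broth for E. coli. Inoculum was log-phase culture at OD600 0.1, incubated 24 h at 37 °C, with growth read as A600. Triplicates, repeated three times.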
For orientation: In broth dilution the organism is exposed to a series of concentrations in liquid medium.

The subject of another assay is Staphylococcus aureus. Briefly: Antibacterial activity against Staphylococcus aureus ATCC 25904 after 24 hrs by broth dilution method. The following applies: ATCC 25904, 24 h. The assay is classed as functional. In outline: as §1
A further assay has as its system Escherichia coli. In words: Antibacterial activity against Escherichia coli ATCC 25922 after 24 hrs by broth dilution method. The format is functional. Conditions: ATCC 25922, 24 h. In outline: as §1
Assay [2] is described as follows: Cytotoxicity against Swiss mouse NIH/3T3 cells after 48 hrs by MTT assay. The assay is classed as cell-based. Conditions: NIH3T3, 48 h. In outline:
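NIH 3T3 fibroblasts were seeded in DMEM with 10% FCS and rested 24 h, then exposed to graded compound concentrations for 48 h. Medium was replaced with phenol-red-free medium plus 1 mM MTT for 3 h, then 1% SDS–HCl was added for 4 h. A570 was read. IC50 was the 50% proliferation inhibition versus untreated control, from nonlinear dose–response regression.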
In general terms: Tetrazolium dyes change colour on reduction, which living cells bring about.

For a further assay, the target named is T1, Sortase A (Staphylococcus aureus, UniProt Q9S446).
T1 sequence (Q9S446 whole entry): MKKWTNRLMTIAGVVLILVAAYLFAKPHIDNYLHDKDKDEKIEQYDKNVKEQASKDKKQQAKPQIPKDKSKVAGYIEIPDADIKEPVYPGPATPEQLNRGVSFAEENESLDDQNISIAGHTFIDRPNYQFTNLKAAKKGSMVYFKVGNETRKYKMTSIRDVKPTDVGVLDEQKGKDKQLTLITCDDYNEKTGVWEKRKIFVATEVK
Briefly: Inhibition of Staphylococcus aureus sortase A using dabcyl-QALPETGEE-edans as substrate incubated for 1 hr prior to substrate addition measured at 1 min interval for 1 hr by FRET analysis. In outline: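 Recombinant S. aureus SrtA catalytic domain (residues 1–59 deleted, C-terminal His6; E. coli BL21(DE3), Ni-NTA then gel filtration), 10 µM, preincubated 1 h at 37 °C with increasing inhibitor concentrations in 50 mM Tris-HCl pH 7.5, 5 mM CaCl2, 150 mM NaCl; then 20 µM substrate added. Fluorescence (ex 350/em 495 nm) read each minute for 1 h; progress curves constructed for IC50.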

The target of assay [3] is T2, Sortase A (Staphylococcus aureus) (UniProt Q9S446).
T2 sequence (whole entry): T1 sequence (Q9S446 whole entry)
In words: Irreversible binding affinity to Staphylococcus aureus sortase A by 15N-1H HSQC NMR spectroscopy. In outline: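 2D 15N–1H HSQC used 15N-labelled SrtAΔN59-6His (E. coli BL21(DE3), M9 with 15N-ammonium) at 0.3 mM. Buffer was 20 mM sodium acetate, 50 mM NaCl, 10 mM CaCl2, pH 6.0, 6% D2O. Inhibitor (100 mM stock in DMSO-d6) was added stepwise with a spectrum after each addition. Reversibility was checked by HSQC after dialysis against NMR buffer (100-fold dilution).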

Molecules are shown by their SMILES. Converted amounts (≈) assume the structure as drawn. The source made the active and inactive calls. The rule behind the calls is not given here.

In the case of `O=C(O)CCn1sc2ccccc2c1=O`, the minimal inhibitory concentration (MIC) in assay [1] amounted to 287 µM (≈ 64 µg/mL); with Staphylococcus aureus it was 287 µM (≈ 64 µg/mL); against Escherichia coli, 71.7 µM (≈ 16 µg/mL). Moreover, the values for the IC50 (in assay [2]; at Sortase A (read-out: IC50)) were 21.8 µM and 12.8 µM, respectively.

As to `O=C(Cn1sc2ccccc2c1=O)NC12CC3CC(CC(C3)C1)C2`, the MIC was 1.46 µM (≈ 0.5 µg/mL) in assay [1], 2.92 µM (≈ 1 µg/mL) with Staphylococcus aureus and > 1500 µM in the assay on Escherichia coli. Moreover, in assay [3], the result was Active. Moreover, the IC50 stood at 1.27 µM in assay [2] and 6.11 µM at Sortase A (read-out: IC50).

`CC12CC3(C)CC(O)(C1)CC(NC(=O)Cn1sc4ccccc4c1=O)(C2)C3`: the MIC in assay [1] was 20.7 µM (≈ 8 µg/mL); against Staphylococcus aureus, 20.7 µM (≈ 8 µg/mL); against Escherichia coli, > 1290 µM. Further, the figures for the concentration for half-maximal inhibition (IC50) (in assay [2]; at Sortase A (read-out: IC50)) were 1.33 µM and 3.87 µM, respectively.

Regarding `O=C(CCn1sc2cccc(F)c2c1=O)NNC(=O)C12CC3CC(CC(C3)C1)C2`, the figures for the minimum inhibitory concentration (MIC) (in assay [1]; against Staphylococcus aureus; against Escherichia coli) were 19.2 µM (≈ 8 µg/mL), 38.3 µM (≈ 16 µg/mL) and > 1200 µM, respectively. Besides, the results for the half-inhibitory concentration (IC50) (in assay [2]; on Sortase A (read-out: IC50)) were 1.67 µM and 3.39 µM, respectively.

For `CC12CC3CC(C)(C1)CC(NC(=O)CCn1sc4cccc(F)c4c1=O)(C3)C2`, the figures for the minimum inhibitory concentration (MIC) (in assay [1]; in the assay on Staphylococcus aureus; against Escherichia coli) were 2.48 µM (≈ 0.998 µg/mL), 39.7 µM (≈ 16 µg/mL) and > 1240 µM, respectively. Besides, the concentration for half-maximal inhibition (IC50) was determined as 9.89 µM in assay [2] and 4.07 µM on Sortase A (read-out: IC50).

As to `O=C(CCn1sc2ccccc2c1=O)NNC(=O)C12CC3CC(CC(C3)C1)C2`, the minimum inhibitory concentration (MIC) in assay [1] was 10 µM (≈ 4 µg/mL); in the assay on Staphylococcus aureus, 20 µM (≈ 8 µg/mL); with Escherichia coli, > 1250 µM. Besides, the half-inhibitory concentration (IC50) in assay [2] is 12.2 µM; on Sortase A (read-out: IC50), 4.22 µM.

In the case of `O=C(CCn1sc2ccccc2c1=O)NC12CC3CC(CC(O)(C3)C1)C2`, the MIC was 85.9 µM (≈ 32 µg/mL) in assay [1], 43 µM (≈ 16 µg/mL) against Staphylococcus aureus and > 1340 µM with Escherichia coli. Moreover, the IC50 in assay [2] worked out at 7.13 µM; at Sortase A (read-out: IC50) it was 6.44 µM.

Turning to `CC12CC3(C)CC(O)(C1)CC(NC(=O)CCn1sc4cccc(F)c4c1=O)(C2)C3`, the minimum inhibitory concentration (MIC) in assay [1] was 38.2 µM (≈ 16 µg/mL); against Staphylococcus aureus it was 38.2 µM (≈ 16 µg/mL); against Escherichia coli, > 1190 µM. For the same compound, the concentration for half-maximal inhibition (IC50) in assay [2] came to 2.17 µM; at Sortase A (read-out: IC50), 3.96 µM.

For the compound `Cl.NC12CC3CC(CC(C3)C1)C2` [AMANTADINE HYDROCHLORIDE], the minimal inhibitory concentration (MIC) (in assay [1]; with Staphylococcus aureus; with Escherichia coli) was > 2660 µM throughout. For the same compound, the half-inhibitory concentration (IC50) was 2290 µM in assay [2] and “Not Active” on Sortase A.

With `COC(=O)C12CC3CC(CC(NC(=O)CCn4sc5cccc(F)c5c4=O)(C3)C1)C2`, the values for the minimum inhibitory concentration (MIC) (in assay [1]; against Staphylococcus aureus; against Escherichia coli) were 18.5 µM (≈ 8 µg/mL), 37 µM (≈ 16 µg/mL) and > 1160 µM, respectively. For the same compound, the results for the IC50 (in assay [2]; at Sortase A (read-out: IC50)) were 8.02 µM and 5.06 µM, respectively.

Take `CN(C)CCC(=O)c1ccc(Cl)c(Cl)c1`: the MIC in assay [1] is 56.6 µM (≈ 13.9 µg/mL); in the assay with Staphylococcus aureus, 113 µM (≈ 27.9 µg/mL); against Escherichia coli, > 1770 µM. Further, the IC50 in assay [2] came out at 9.71 µM; at Sortase A (read-out: IC50), 16.9 µM.

In the case of `COC(=O)C12CC3CC(CC(NC(=O)CCn4sc5ccccc5c4=O)(C3)C1)C2`, the results for the minimal inhibitory concentration (MIC) (in assay [1]; against Staphylococcus aureus; with Escherichia coli) were 19.3 µM (≈ 8 µg/mL), 38.6 µM (≈ 16 µg/mL) and > 1210 µM, respectively. Further, the IC50 in assay [2] was determined as 12.1 µM; at Sortase A (read-out: IC50), 5.08 µM.

As to `O=C(CN1Cc2ccccc2C1=O)NC12CC3CC(CC(C3)C1)C2`, the MIC (in assay [1]; against Staphylococcus aureus; in the assay on Escherichia coli) was > 1540 µM each time. Moreover, the concentration for half-maximal inhibition (IC50) in assay [2] was 263 µM; against Sortase A, “Not Active”.

Consider `O=C(CCn1sc2ccccc2c1=O)NC12CC3CC(CC(C3)C1)C2`, for which the MIC in assay [1] was 5.61 µM (≈ 2 µg/mL); with Staphylococcus aureus, 22.4 µM (≈ 8 µg/mL); against Escherichia coli, > 1400 µM. Also, the half-maximal inhibitory concentration (IC50) was 5.95 µM in assay [2] and 3.81 µM at Sortase A (read-out: IC50).

Consider `O=C(CCn1sc2cccc(F)c2c1=O)NC12CC3CC(CC(C3)C1)C2`, for which the values for the minimal inhibitory concentration (MIC) (in assay [1]; against Staphylococcus aureus; with Escherichia coli) were 10.7 µM (≈ 4 µg/mL), 85.5 µM (≈ 32 µg/mL) and > 1340 µM, respectively. Further, the half-inhibitory concentration (IC50) is 0.9 µM in assay [2] and 4.01 µM on Sortase A (read-out: IC50).

`CC12CC3(C)CC(O)(C1)CC(NC(=O)CCn1sc4ccccc4c1=O)(C2)C3`: the values for the MIC (in assay [1]; against Staphylococcus aureus; in the assay on Escherichia coli) were 40 µM (≈ 16 µg/mL), 40 µM (≈ 16 µg/mL) and > 1250 µM, respectively. Besides, the figures for the 50% inhibitory concentration (IC50) (in assay [2]; on Sortase A (read-out: IC50)) were 7.52 µM and 7.06 µM, respectively.

As to `C=CS(=O)(=O)c1ccccc1` [(ETHENYLSULFONYL)BENZENE], the minimal inhibitory concentration (MIC) (in assay [1]; in the assay with Staphylococcus aureus; in the assay with Escherichia coli) was > 2960 µM in each case. In addition, half-maximal inhibition in assay [2] (IC50) required 7.91 µM.

With `O=C(Cn1sc2ccccc2c1=O)NNC(=O)C12CC3CC(CC(C3)C1)C2`, the MIC in assay [1] was 10.4 µM (≈ 4 µg/mL); with Staphylococcus aureus it was 41.5 µM (≈ 16 µg/mL); with Escherichia coli, > 1300 µM. Besides, the concentration for half-maximal inhibition (IC50) in assay [2] was determined as 14.4 µM; at Sortase A (read-out: IC50), 3.8 µM.

On to `CC12CC3CC(C)(C1)CC(NC(=O)Cn1sc4ccccc4c1=O)(C3)C2`, for which the MIC in assay [1] is 43.2 µM (≈ 16 µg/mL); against Staphylococcus aureus, 86.4 µM (≈ 32 µg/mL); in the assay on Escherichia coli it was > 1350 µM. Besides, the IC50 was found to be 4.09 µM in assay [2] and 4.99 µM at Sortase A (read-out: IC50).

For `CC12CC3CC(C)(C1)CC(NC(=O)CCn1sc4ccccc4c1=O)(C3)C2`, the MIC was 20.8 µM (≈ 8 µg/mL) in assay [1], 20.8 µM (≈ 8 µg/mL) against Staphylococcus aureus and > 1300 µM in the assay with Escherichia coli. Also, the IC50 in assay [2] is 4.23 µM; at Sortase A (read-out: IC50), 4.62 µM.

`O=C(CCn1sc2cccc(F)c2c1=O)NC12CC3CC(CC(O)(C3)C1)C2`: the MIC is 164 µM (≈ 64 µg/mL) in assay [1], 164 µM (≈ 64 µg/mL) with Staphylococcus aureus and > 1280 µM in the assay on Escherichia coli. For the same compound, the IC50 in assay [2] came to 1.34 µM; at Sortase A (read-out: IC50), 6.26 µM.

For the compound `COC(=O)C12CC3CC(CC(N)(C3)C1)C2.Cl`, the minimal inhibitory concentration (MIC) (in assay [1]; in the assay with Staphylococcus aureus; in the assay with Escherichia coli) was > 2030 µM each time. The results for the IC50 (in assay [2]; against Sortase A) were 2290 µM and “Not Active”, respectively.
